Measurements taken from ChEMBL document CHEMBL3098128, “Design and synthesis of tamoxifen derivatives as a selective estrogen receptor down-regulator” (Bioorg Med Chem Lett, 2014).
Active and inactive are the calls of the source. The rule behind the calls is not given here.

Tests used:
[1] = test system: MCF7; assay: Downregulation of ERalpha protein levels in human MCF7 cells at 10 uM after 6 hrs by Western blot method; assay type: functional, cell-based
In short: (§1)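 MCF-7 breast cancer cells were incubated with compound or DMSO vehicle for 6 h. Compound was given at 10 µM in single-dose comparisons, or at 1 to 30 µM in the dose series. Whole-cell protein was extracted and ERα protein level was assessed by Western blotting.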

[2] = test system: MCF7; assay: Downregulation of ERalpha protein levels in human MCF7 cells at 1 to 30 uM after 6 hrs by Western blot method; assay type: functional, cell-based; in short: as §1
[3] = test system: MCF7; assay: Downregulation of ERalpha protein levels in human MCF7 cells at 10 uM after 6 hrs by Western blot method in presence of proteasome inhibitor MG132; assay type: functional, cell-based
[4] = target: T1, Estrogen receptor (Homo sapiens) (UniProt P03372); assay: Antagonist activity at ERalpha in human MCF7 cells assessed as inhibition of E2-induced pS2 mRNA expression after 9 hrs by RT-PCR analysis; assay type: cell-based
T1 sequence (whole entry): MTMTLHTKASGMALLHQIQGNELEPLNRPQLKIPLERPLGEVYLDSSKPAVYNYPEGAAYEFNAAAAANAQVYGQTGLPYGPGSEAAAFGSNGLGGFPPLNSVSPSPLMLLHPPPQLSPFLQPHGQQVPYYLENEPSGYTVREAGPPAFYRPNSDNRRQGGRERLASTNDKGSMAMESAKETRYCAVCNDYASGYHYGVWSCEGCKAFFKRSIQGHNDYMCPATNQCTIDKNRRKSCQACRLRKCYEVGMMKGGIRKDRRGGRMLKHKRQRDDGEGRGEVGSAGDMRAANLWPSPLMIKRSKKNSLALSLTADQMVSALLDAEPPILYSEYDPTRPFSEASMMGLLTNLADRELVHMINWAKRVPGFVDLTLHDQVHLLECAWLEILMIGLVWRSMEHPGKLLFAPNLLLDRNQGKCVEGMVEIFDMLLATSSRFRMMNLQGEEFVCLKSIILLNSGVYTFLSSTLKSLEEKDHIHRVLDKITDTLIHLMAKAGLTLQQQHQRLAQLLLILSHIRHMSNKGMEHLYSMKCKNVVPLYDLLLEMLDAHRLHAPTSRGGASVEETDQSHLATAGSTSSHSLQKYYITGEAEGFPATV
In short: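 MCF-7 cells treated with compound across 0.1 to 10 µM, with or without 10 nM E2, for 9 h. Total RNA was extracted and reverse-transcribed. pS2 mRNA was quantified by real-time PCR.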

[5] = test system: MCF7; assay: Downregulation of ERalpha protein levels in human MCF7 cells at 30 uM after 6 hrs by Western blot method; assay type: functional, cell-based; in short: as §1
[6] = test system: MCF7; assay: Downregulation of ERalpha protein levels in human MCF7 cells after 6 hrs by Western blot method; assay type: functional, cell-based; in short: as §1
[7] = test system: MCF7; assay: Upregulation of ERalpha protein levels in human MCF7 cells at 10 uM after 6 hrs by Western blot method; assay type: functional, cell-based
In short: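 MCF-7 human breast cancer cells exposed to 10 µM compound or DMSO vehicle for 6 h. Whole-cell protein extracted, and ERα protein level assessed by Western blotting against the DMSO-treated control.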

CCCCCCNCCOc1ccc(/C(=C(/CC)c2ccccc2)c2ccc(O)cc2)cc1
Activity [1]: inactive | Activity [2]: inactive

CCCCCCCCCCCCNCCOc1ccc(/C(=C(/CC)c2ccccc2)c2ccc(O)cc2)cc1
Activity [3]: inactive | Activity [1]: Active | inhibition [4]: Dose-dependent effect | Activity [5]: Active | Activity [6]: Dose-dependent effect

CCCCCCCCCCCCCCCCCCNCCOc1ccc(/C(=C(/CC)c2ccccc2)c2ccc(O)cc2)cc1
Activity [1]: inactive

CCCCCCCCCCCCN(C)CCOc1ccc(/C(=C(/CC)c2ccccc2)c2ccc(O)cc2)cc1
Activity [1]: inactive

CCC(=C(c1ccc(O)cc1)c1ccc(OCCN(C)C)cc1)c1ccccc1
Activity [7]: Active

CCCCCCCCCCCCN(CCCCCCCCCCCC)CCOc1ccc(/C(=C(/CC)c2ccccc2)c2ccc(O)cc2)cc1
Activity [1]: inactive

CC/C(=C(\c1ccc(O)cc1)c1ccc(OCCNC)cc1)c1ccccc1
Activity [7]: Active
